ChEMBL document CHEMBL1177827, “Discovery of novel 1H-imidazol-2-yl-pyrimidine-4,6-diamines as potential antimalarials” (Bioorg Med Chem Lett, 2010)
Values after ≈ are worked out from the molar mass of the structure shown.

Tests used:
Plasmodium falciparum [1] = assay: Antimalarial activity Plasmodium falciparum 3D7; type: functional, organism-based
Outline: (§1)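 P. falciparum-infected human red blood cell proliferation assay, with SYBR Green staining as the read-out of parasite growth. EC50 is the mean of two experiments. Each plate carries mefloquine, sulfadoxine and artemisinin as internal standards.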

Plasmodium falciparum [2] = assay: Antimalarial activity Plasmodium falciparum C188; type: functional, organism-based; outline: as §1
Plasmodium falciparum [3] = assay: Antimalarial activity Plasmodium falciparum FcB1; type: functional, organism-based; settings: FcB1/Columbia; outline: as §1
[4] = Oral bioavailability in mouse; type: ADME, organism-based; settings: in vivo
[5] = Half life in mouse; type: ADME, organism-based; settings: in vivo
Plasmodium falciparum [6] = assay: Antimalarial activity Plasmodium falciparum W2; type: functional, organism-based; outline: as §1
[7] = Metabolic stability in rat microsomes assessed as extraction ratio; type: ADME, Microsome
Plasmodium falciparum [8] = assay: Antimalarial activity Plasmodium falciparum 3BAG; type: functional, organism-based; outline: as §1
Plasmodium falciparum [9] = assay: Antimalarial activity Plasmodium falciparum D10; type: functional, organism-based; outline: as §1
[10] = AUC (0 to infinity) in mouse; type: ADME, organism-based; parameters: time infinity; settings: plasma
Plasmodium falciparum [11] = assay: Antimalarial activity Plasmodium falciparum HB3; type: functional, organism-based; outline: as §1
Plasmodium falciparum [12] = assay: Antimalarial activity Plasmodium falciparum 7G8; type: functional, organism-based; outline: as §1
[13] = Metabolic stability in mouse microsomes assessed as extraction ratio; type: ADME, Microsome
Plasmodium falciparum [14] = assay: Antimalarial activity Plasmodium falciparum Dd2; type: functional, organism-based; outline: as §1
[15] = Metabolic stability in human microsomes assessed as extraction ratio; type: ADME, Microsome
Plasmodium falciparum [16] = assay: Antimalarial activity Plasmodium falciparum NF54; type: functional, organism-based; outline: as §1
[17] = Thermodynamic solubility at pH 6.8; type: physicochemical; settings: buffer
Outline: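 Thermodynamic solubility measured at pH 6.8, reported in […].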

Plasmodium falciparum [18] = assay: Antimalarial activity Plasmodium falciparum CAMP R; type: functional, organism-based; settings: CampR; outline: as §1
Plasmodium falciparum [19] = assay: Antimalarial activity Plasmodium falciparum FCR3; type: functional, organism-based; settings: FCR-3/Gambia; outline: as §1
Plasmodium falciparum [20] = assay: Antimalarial activity Plasmodium falciparum TM91C235; type: functional, organism-based; outline: as §1
[21] = Cmax in mouse; type: ADME, organism-based; settings: in vivo
Plasmodium falciparum [22] = assay: Antimalarial activity Plasmodium falciparum K1; type: functional, organism-based; outline: as §1
Plasmodium falciparum [23] = assay: Antimalarial activity Plasmodium falciparum D6; type: functional, organism-based; outline: as §1

## FC(F)(F)Oc1ccc(Nc2cc(Nc3nccn3-c3cc(N4CCOCC4)cc(C(F)(F)F)c3)ncn2)cc1
Plasmodium falciparum [1]
  EC50: 532 nM

## O=C(NCCc1c[nH]cn1)c1cccc(-n2ccnc2Nc2cc(Nc3ccc(OC(F)(F)F)cc3)ncn2)c1
Plasmodium falciparum [1]
  EC50: 1780 nM

## Cc1c(Nc2ccc(OC(F)(F)F)cc2)ncnc1Nc1nccn1-c1cccc(C(F)(F)F)c1
Plasmodium falciparum [1]
  EC50: 4680 nM

## Cc1nc(Nc2ccc(OC(F)(F)F)cc2)cc(Nc2nccn2-c2cccc(C(=O)NCCc3c[nH]cn3)c2)n1
Plasmodium falciparum [1]
  EC50: 822 nM

## FC(F)(F)Oc1ccc(Nc2cc(Nc3nccn3-c3cccc(C(F)(F)F)c3)nc(Oc3ccccc3)n2)cc1
Plasmodium falciparum [1]
  EC50: 116 nM

## CS(=O)(=O)c1nc(Nc2ccc(OC(F)(F)F)cc2)cc(Nc2nccn2-c2cccc(C(F)(F)F)c2)n1
Plasmodium falciparum [1]
  EC50: 291 nM

## CN(c1cc(Nc2ccc(OC(F)(F)F)cc2)ncn1)c1nccn1-c1cccc(C(F)(F)F)c1
Plasmodium falciparum [1]
  EC50: 3830 nM

## CN1CCN(c2nc(Nc3ccc(OC(F)(F)F)cc3)cc(Nc3nccn3-c3cccc(C(F)(F)F)c3)n2)CC1
Plasmodium falciparum [2]
  EC50: 140 nM
Plasmodium falciparum [3]
  EC50: 50 nM
[4]
  bioavailability: 30%
[5]
  half-life: 12 h
Plasmodium falciparum [6]
  EC50: 120 nM
[7]
  hepatic extraction ratio: 0.264
Plasmodium falciparum [8]
  EC50: 60 nM
Plasmodium falciparum [9]
  EC50: 15 nM
Plasmodium falciparum [1]
  EC50: 34 nM
[10]
  AUC(0-inf): 14.2 µM·h
Plasmodium falciparum [11]
  EC50: 46 nM
Plasmodium falciparum [12]
  EC50: 95 nM
[13]
  hepatic extraction ratio: < 0.17
Plasmodium falciparum [14]
  EC50: 71 nM
[15]
  hepatic extraction ratio: < 0.28
Plasmodium falciparum [16]
  EC50: 33 nM
[17]
  solubility thermodynamic: 40 µg/mL (≈ 69.1 µM)
Plasmodium falciparum [18]
  EC50: 50 nM
Plasmodium falciparum [19]
  EC50: 139 nM
Plasmodium falciparum [20]
  EC50: 58 nM
[21]
  Cmax: 946 nM
Plasmodium falciparum [22]
  EC50: 88 nM
Plasmodium falciparum [23]
  EC50: 50 nM

## FC(F)(F)Oc1ccc(Nc2cc(Nc3nccn3-c3cccc(C(F)(F)F)c3)nc(NCCN3CCOCC3)n2)cc1
Plasmodium falciparum [1]
  EC50: 53 nM

## COc1nc(Nc2ccc(OC(F)(F)F)cc2)cc(Nc2nccn2-c2cccc(C(F)(F)F)c2)n1
Plasmodium falciparum [1]
  EC50: 190 nM

## CC(C)Oc1nc(Nc2ccc(OC(F)(F)F)cc2)cc(Nc2nccn2-c2cccc(C(F)(F)F)c2)n1
Plasmodium falciparum [1]
  EC50: 60 nM

## FC(F)(F)Oc1ccc(Nc2cc(Nc3nccn3-c3cccc(C(F)(F)F)c3)nc(C(F)(F)F)n2)cc1
Plasmodium falciparum [1]
  EC50: 353 nM

## FC(F)(F)Oc1ccc(Nc2cc(Nc3nccn3-c3cccc(C(F)(F)F)c3)nc(-c3ccccc3)n2)cc1
Plasmodium falciparum [1]
  EC50: 74 nM

## CSc1nc(Nc2ccc(OC(F)(F)F)cc2)cc(Nc2nccn2-c2cccc(C(F)(F)F)c2)n1
Plasmodium falciparum [1]
  EC50: 107 nM

## FC(F)(F)Oc1ccc(Nc2cc(Nc3nccn3-c3cccc(C(F)(F)F)c3)ncn2)cc1
Plasmodium falciparum [1]
  EC50: 436 nM

## FC(F)(F)Oc1ccc(Nc2cc(Nc3nccn3-c3cc(Br)cc(C(F)(F)F)c3)ncn2)cc1
Plasmodium falciparum [1]
  EC50: 223 nM

## Oc1nc(Nc2ccc(OC(F)(F)F)cc2)cc(Nc2nccn2-c2cccc(C(F)(F)F)c2)n1
Plasmodium falciparum [1]
  EC50: 5440 nM

## Cc1nc(Nc2ccc(OC(F)(F)F)cc2)cc(Nc2nccn2-c2cccc(C(=O)NCCCN3CCOCC3)c2)n1
Plasmodium falciparum [1]
  EC50: 67 nM

## FC(F)(F)Oc1ccc(Nc2nccc(Nc3nccn3-c3cccc(C(F)(F)F)c3)n2)cc1
Plasmodium falciparum [1]
  EC50: 432 nM

## FC(F)(F)Oc1ccc(Nc2cc(Nc3nccn3-c3cccc(C(F)(F)F)c3)nc(N3CCOCC3)n2)cc1
Plasmodium falciparum [1]
  EC50: 113 nM

## FC(F)(F)Oc1ccc(Nc2ncnc(Nc3nccn3-c3cccc(C(F)(F)F)c3)n2)cc1
Plasmodium falciparum [1]
  EC50: 1330 nM

## Nc1nc(Nc2ccc(OC(F)(F)F)cc2)cc(Nc2nccn2-c2cccc(C(F)(F)F)c2)n1
Plasmodium falciparum [1]
  EC50: 49 nM

## Cc1nc(Nc2ccc(OC(F)(F)F)cc2)cc(Nc2nccn2-c2cccc(C(F)(F)F)c2)n1
Plasmodium falciparum [1]
  EC50: 114 nM

## CN1CCN(c2cc(-n3ccnc3Nc3cc(Nc4ccc(OC(F)(F)F)cc4)ncn3)cc(C(F)(F)F)c2)CC1
Plasmodium falciparum [1]
  EC50: 65 nM

## OCCN1CCN(c2cc(-n3ccnc3Nc3cc(Nc4ccc(OC(F)(F)F)cc4)ncn3)cc(C(F)(F)F)c2)CC1
Plasmodium falciparum [1]
  EC50: 175 nM

## FC(F)(F)Oc1ccc(Nc2cc(Nc3nccn3-c3cc(N4CCC(N5CCOCC5)CC4)cc(C(F)(F)F)c3)ncn2)cc1
Plasmodium falciparum [1]
  EC50: 88 nM

## CN1CCN(C2CCN(c3cc(-n4ccnc4Nc4cc(Nc5ccc(OC(F)(F)F)cc5)ncn4)cc(C(F)(F)F)c3)CC2)CC1
Plasmodium falciparum [1]
  EC50: 90 nM
[15]
  hepatic extraction ratio: 0.316
[17]
  solubility thermodynamic: 110 µg/mL (≈ 166 µM)

## FC(F)(F)Oc1ccc(Nc2cc(Nc3nccn3-c3cc(N4CCC(N5CCCC5)CC4)cc(C(F)(F)F)c3)ncn2)cc1
Plasmodium falciparum [1]
  EC50: 92 nM

## FC(F)(F)Oc1ccc(Nc2cc(Nc3nccn3-c3cc(NCCN4CCOCC4)cc(C(F)(F)F)c3)ncn2)cc1
Plasmodium falciparum [1]
  EC50: 87 nM

## CCN(CC)CCNC(=O)c1cccc(-n2ccnc2Nc2cc(Nc3ccc(OC(F)(F)F)cc3)nc(C)n2)c1
[7]
  hepatic extraction ratio: 0.367
Plasmodium falciparum [1]
  EC50: 46 nM
[13]
  hepatic extraction ratio: < 0.17
[15]
  hepatic extraction ratio: < 0.31
[17]
  solubility thermodynamic: 80 µg/mL (≈ 141 µM)

## CN1CCN(CCNc2cc(-n3ccnc3Nc3cc(Nc4ccc(OC(F)(F)F)cc4)ncn3)cc(C(F)(F)F)c2)CC1
Plasmodium falciparum [1]
  EC50: 91 nM

## O=C(NCCN1CCOCC1)c1cccc(-n2ccnc2Nc2cc(Nc3ccc(OC(F)(F)F)cc3)ncn2)c1
Plasmodium falciparum [1]
  EC50: 249 nM

## Cc1nc(Nc2ccc(OC(F)(F)F)cc2)cc(Nc2nccn2-c2cccc(C(=O)N3CCN(CCO)CC3)c2)n1
Plasmodium falciparum [1]
  EC50: 768 nM

## CCN1CCCC1CNC(=O)c1cccc(-n2ccnc2Nc2cc(Nc3ccc(OC(F)(F)F)cc3)nc(C)n2)c1 (stereo not given)
[7]
  hepatic extraction ratio: 0.275
Plasmodium falciparum [1]
  EC50: 60 nM
[13]
  hepatic extraction ratio: < 0.17
[17]
  solubility thermodynamic: 89 µg/mL (≈ 153 µM)

## Cc1nc(Nc2ccc(OC(F)(F)F)cc2)cc(Nc2nccn2-c2cccc(C(=O)NCCN3CCOCC3)c2)n1
[7]
  hepatic extraction ratio: 0.243
Plasmodium falciparum [1]
  EC50: 69 nM
[13]
  hepatic extraction ratio: < 0.17
[15]
  hepatic extraction ratio: < 0.42
[17]
  solubility thermodynamic: 90 µg/mL (≈ 154 µM)

## Cc1nc(Nc2ccc(OC(F)(F)F)cc2)cc(Nc2nccn2-c2cccc(C(=O)NCCN3CCCC3)c2)n1
Plasmodium falciparum [1]
  EC50: 168 nM

## Cc1nc(Nc2ccc(OC(F)(F)F)cc2)cc(Nc2nccn2-c2cccc(C(=O)NCCCN3CCCC3)c2)n1
Plasmodium falciparum [1]
  EC50: 224 nM

## Cc1nc(Nc2ccc(OC(F)(F)F)cc2)cc(Nc2nccn2-c2cccc(C(=O)NCCCN3CCN(C)CC3)c2)n1
Plasmodium falciparum [1]
  EC50: 239 nM

## FC(F)(F)Oc1ccc(Nc2ccnc(Nc3nccn3-c3cccc(C(F)(F)F)c3)n2)cc1
Plasmodium falciparum [1]
  EC50: 268 nM

## FC(F)(F)Oc1ccc(Nc2nc(Nc3nccn3-c3cccc(C(F)(F)F)c3)c3ccccc3n2)cc1
Plasmodium falciparum [1]
  EC50: 564 nM

## FC(F)(F)Oc1ccc(Oc2cc(Nc3nccn3-c3cccc(C(F)(F)F)c3)ncn2)cc1
Plasmodium falciparum [1]
  EC50: 4240 nM

## CNc1nc(Nc2ccc(OC(F)(F)F)cc2)cc(Nc2nccn2-c2cccc(C(F)(F)F)c2)n1
Plasmodium falciparum [1]
  EC50: 54 nM

## C[C@@H]1CC[C@H]2[C@@H](C)C(=O)O[C@@H]3O[C@@]4(C)CC[C@@H]1[C@]32OO4 [ARTEMISININ]
Plasmodium falciparum [1]
  EC50: 10 nM

## OC(c1cc(C(F)(F)F)nc2c(C(F)(F)F)cccc12)C1CCCCN1 (stereo not given) [MEFLOQUINE]
Plasmodium falciparum [1]
  EC50: 20 nM

## COc1ncnc(NS(=O)(=O)c2ccc(N)cc2)c1OC [SULFADOXINE]
Plasmodium falciparum [1]
  EC50: 30 nM
